S1P3 antagonist: antagonists of human S1P3 receptor. hit rate 0.27% among 170,000. CHO S1P3 NFAT-BLA reporter, FRET fluorescence, antagonist mode. inhibition, % at 4.98 µM;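 active = inhibition above the plate cutoff, the mean inhibition of test wells on that plate plus 3 SD, cut at about 28% in these data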;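 also: cells challenged with S1P at its EC80 of 0.8 µM; blue over green emission ratio from cleaved BLA substrate after 4 h stimulation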
Target sequence (Q99500 whole entry, looked up): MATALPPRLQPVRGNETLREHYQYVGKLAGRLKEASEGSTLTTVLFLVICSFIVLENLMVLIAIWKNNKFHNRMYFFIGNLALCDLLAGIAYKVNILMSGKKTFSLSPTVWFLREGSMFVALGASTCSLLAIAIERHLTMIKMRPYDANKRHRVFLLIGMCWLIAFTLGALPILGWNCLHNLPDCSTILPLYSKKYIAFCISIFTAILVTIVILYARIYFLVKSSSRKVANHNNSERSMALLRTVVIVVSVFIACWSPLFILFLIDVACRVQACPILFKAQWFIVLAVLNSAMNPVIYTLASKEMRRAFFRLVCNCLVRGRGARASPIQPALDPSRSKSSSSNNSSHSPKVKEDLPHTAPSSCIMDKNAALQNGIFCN
Mdm2 ligase inh: inhibitors of human Mdm2 E3 ubiquitin ligase. hit rate 0.11% among 210,000. AID 1230. signal enhancement, % at 5 µM. cell-based MDM2 ubiquitination luciferase reporter, 2 h; 0 = plate control, 100 = twice control, blank-subtracted;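 active = signal enhancement of 30% or more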;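 also: luminescence tracks abundance of the self-degrading MDM2-luciferase fusion protein; higher signal means inhibition of MDM2 E3 ligase activity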
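System: stable MDM2–luciferase fusion reporter cells / Input: 2000 cells seeded into each well / Schedule: 4 h settle plus 2 h compound, 37 °C / Compound: single-point 5 µM / Buffer or medium: cells held in DMEM / Benchmarks: control and blank well means / Evaluation: percent signal gain over controls, blank-subtracted / Measured by: luciferase luminescence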
Hsp70 act: Hsp70 transcriptional activation, primary screen | HeLa Hsp70 promoter luciferase reporter, luminescence; scaled: vehicle 0, proteasome-inhibitor control 100% | activation, % at 10 µM | hit rate 0.04% among 200,000 | AID 1203;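 active = activation above the mean across all tested compounds plus 3 SD, cutoff set per campaign, cut at about 5.5% in these data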
CHOP inh: CHOP inhibition in unfolded protein response | AID 2732 | inhibition, % at 10 µM | CHO-K1 CHOP-promoter luciferase, tunicamycin-induced, 15-18 h | hit rate 3.8% among 220,000;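 active = compounds that reduced the stress-induced luciferase reporter signal by more than about 70% of percent inhibition, limit read from the data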
Of the large screens only hits and unclear results are named; the others gave an inactive call. Only some compounds are listed: those with a hit (about 4% of all), similar ones and a draw of the others.

CC(C)(NO)/C(=N\O)c1ccccc1	CHOP inh 72 (no result: S1P3 antagonist)
CCN(c1ccccc1)S(=O)(=O)c1cc(C(=O)Nc2cccc(Cl)c2)ccc1F	none
COc1cc(OC)cc(-c2cc3nc(C)c(CCC(=O)NC(C)CCc4ccco4)c(C)n3n2)c1 (stereo unspecified)	none (no result: CHOP inh)
CCOP(=O)(OCC)c1nc(/C=C/c2ccccc2)oc1NCc1ccc(OC)cc1	CHOP inh 76.5 (no result: S1P3 antagonist)
CCOCCCn1c(C)nc2c(c1=O)c1nc3ccccc3nc1n2CCC1=CCCCC1	CHOP inh 95
COc1ccc(NC(=O)Cc2c(SC)c3ccccc3n2Cc2ccccc2)cc1	CHOP inh 74
CCC(C(=O)OCC(=O)Nc1cc(Cl)cc(Cl)c1)c1ccccc1 (stereo unspecified)	CHOP inh 91.6
CC1(C)C(C=C(Cl)Cl)C1C(=O)N1CCN(c2ccccc2)CC1 (stereo unspecified)	CHOP inh 78
COc1ccc(N2CCN(S(=O)(=O)c3ccc4c(c3)CCCC4)CC2)c([N+](=O)[O-])c1	CHOP inh 71 (no result: S1P3 antagonist)
O=C(NNC(=O)c1cc(-c2ccc(Cl)cc2Cl)nc2ccccc12)Nc1ccccc1	CHOP inh 95.7 (no result: S1P3 antagonist)
CCOC(=O)N1CCC(c2nc3ccccc3[nH]2)CC1	none
O=C(NCc1ccco1)c1ccc(-c2cccc(Cl)c2)o1	none
CCc1c(C(=O)Nc2cc(C)ccc2OC)[nH]c(C)c1C(C)=O	S1P3 antagonist 58
Fc1cccc(C2CC(c3cccc(Br)c3)Nc3nnnn32)c1 (stereo unspecified)	CHOP inh 83
COCCOc1cc(Nc2nnc(C(F)(F)F)s2)c(Cl)cc1Cl	CHOP inh 76.7 (no result: S1P3 antagonist)
CC(C)COc1ccc(-c2nnc(-c3ccco3)o2)cc1	CHOP inh 78
COc1cccc(N(C(=O)c2ccco2)C(C(=O)NC2CCCC2)c2cccnc2)c1 (stereo unspecified)	none
COc1ccc(C(=O)Nc2nc3cc4c(cc3s2)OCO4)c(OC)c1	none (no result: Hsp70 act)
O=C(CCCC1=NS(=O)(=O)c2ccccc2N1)N1CCN(c2ccc(Cl)cc2)CC1	none (no result: Mdm2 ligase inh)
CC(=O)c1ccc(C)cc1OC(=O)c1cccc(F)c1	none
O=C1c2oc3ccccc3c(=O)c2C(c2ccc(Cl)cc2)N1c1ncccn1 (stereo unspecified)	none (no result: Mdm2 ligase inh, Hsp70 act, CHOP inh)
CCSc1nnc(NC(=O)CSc2nnc(C)c(=O)n2N)s1	none
Fc1ccc(-c2nnc(-c3ccc(Cl)cc3Cl)o2)cc1	CHOP inh 80
C/C(=N/NC(=O)CN1CCN(Cc2ccccc2Cl)CC1)c1ccco1	none (no result: Hsp70 act)
O=c1ccc(NS(=O)(=O)c2ccccc2)cn1Cc1ccc(Cl)c(Cl)c1	none (no result: S1P3 antagonist)
CCOC(=O)c1cc(OC(=O)c2ccccc2OC)n(-c2ccccc2)n1	CHOP inh 80.5 (no result: S1P3 antagonist)
O=C(CCn1c(=O)c2ccccc2n(Cc2cccnc2)c1=O)NCc1ccc2c(c1)OCO2	none
CC(=O)N1c2ccc3ccccc3c2C(C)CC12CCCCC2 (stereo unspecified)	CHOP inh 70 (no result: S1P3 antagonist)
O=C(N/N=C/c1c[nH]c2ccccc12)c1[nH]c2ccc(Br)cc2c1-c1ccccc1	CHOP inh 92
Cc1ccccc1OCCCCc1c(C)n[nH]c1C	CHOP inh 85.3
Cc1ccc(NC(=O)CN(C)C(=O)CCC(=O)c2cccs2)cc1	none
CCCCCCCCCC(=O)NC(CN1CCOCC1)[C@H](O)c1ccccc1 (stereo partly specified)	none (no result: S1P3 antagonist, Mdm2 ligase inh, Hsp70 act)
CCO/N=C1\C(=O)N(c2ccccc2)c2ccccc21	none
CCc1ccc(NC(=S)N2CCN(c3cccc(OC)c3)CC2)cc1	CHOP inh 72
O=C(O)c1ccc2c(=O)[nH]c(CCl)nc2c1	none
CCOC(=O)C1CCN(C(=O)CCc2c(C)nc3cc(-c4ccccc4)nn3c2C)CC1	none (no result: S1P3 antagonist)
C[C@@H](C(=O)Nc1ccc2ccccc2c1)[C@H]1C[C@]1(C)[C@H](NC(=O)OCc1ccccc1)c1ccccc1	S1P3 antagonist 32.1 (no result: Mdm2 ligase inh)
CC1CCCCN1c1nc(-c2ccncc2)nc2ccccc12 (stereo unspecified)	CHOP inh 77
Cc1ccc(C(=O)Nc2cc(C(C)C)c(O)c(C(C)C)c2)cc1	CHOP inh 73.9
CC1CCN(c2nc(-c3ccncc3)nc3ccccc23)CC1	none
COCC(C)n1c(C)cc(C(=O)COC(=O)/C=C/c2cccc(F)c2)c1C (stereo unspecified)	none
CCN(CC)c1nc(Oc2ccc(C(=O)OC)cc2)nc(N2CCOCC2)n1	CHOP inh 85
O=C(CN1C(=O)/C(=C/c2ccccc2F)Oc2ccccc21)N1CCN(c2ccccn2)CC1	CHOP inh 86
CSc1nnc2c(n1)OC(C1CC=C(C)CC1)Nc1ccccc1-2 (stereo unspecified)	none (no result: Mdm2 ligase inh, Hsp70 act, CHOP inh)
N#Cc1cnn2c3c(cnc12)C(=O)N1CCc2ccccc2C1C3 (stereo unspecified)	none
O=c1[nH]nc(SCc2ccccc2)n1C1CC2C=CC1C2 (stereo unspecified)	none (no result: Hsp70 act)
O=c1ccc2ccc(Oc3ccc(Cl)cc3[N+](=O)[O-])cc2o1	none
CC(=O)Oc1ccccc1N(C(C)=O)S(=O)(=O)c1cccc([N+](=O)[O-])c1	none
CCC(=C(c1ccc(OC)cc1)c1ccc(OC)cc1)c1cn(CC(O)CN(CCO)CCO)c2ccccc12 (stereo unspecified)	CHOP inh 76

Compound activity from PubChem BioAssay.
